Results as given in ChEMBL document CHEMBL1121957, “Imidodisulfamides. 2. Substituted 1,2,3,4-tetrahydroisoquinolinylsulfonic imides as antagonists of slow-reacting substance of anaphylaxis” (1982).

Organism: Cavia porcellus
Experiment: Percent inhibition of SRS-A induced contraction minus percent inhibition of 25 mM KCl induced contractions at a conc of 50(uM)
Assay type: functional
Summary of the method: (§1)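 Ileum segments (proximal to Peyer's patch) from male Hartley guinea pigs (400–600 g) were held in modified Tyrode's at 37.5 °C under 95% O2-5% CO2, with isometric recording. Partially purified guinea pig SRS-A or 25 mM KCl was dosed for 60–80% maximal contraction, then reapplied after 15 min compound exposure with five bath changes. Value is percent inhibition versus vehicle controls (3 vs 3 tissues), SRS-A minus KCl.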

Compound	Inhibition
O=S(=O)(NC1Cc2ccccc2C1)NS(=O)(=O)NC1Cc2ccccc2C1	11%
O=S(=O)(NS(=O)(=O)N1CCc2ccccc2CC1)N1CCc2ccccc2CC1	14%
O=S(=O)(NS(=O)(=O)N1CCc2ccccc21)N1CCc2ccccc21	-13%
O=S(=O)(NC1CCCC[C@@H]1c1ccccc1)NS(=O)(=O)NC1CCCC[C@H]1c1ccccc1 (some centres undefined)	41%
O=S(=O)(NS(=O)(=O)N1CCc2cc(Cl)ccc2C1)N1CCc2cc(Cl)ccc2C1	1%

Organism: Cavia porcellus
Experiment: Percent inhibition of SRS-A induced contraction minus percent inhibition of 25 mM KCl induced contractions at a conc of 50(uM); Not statistically significant
Assay type: functional
Summary of the method: as §1

Compound	Inhibition
O=S(=O)(NS(=O)(=O)N1CCc2ccccc2C1)N1CCc2ccccc2C1	10%

Organism: Cavia porcellus
Experiment: Percent inhibition of SRS-A induced contraction minus percent inhibition of 25 mM KCl induced contractions at a conc of 5(uM); Percent enhancement of tissue contraction compared to control
Assay type: functional
Summary of the method: as §1

Compound	Inhibition
COc1ccc2c(c1)CN(S(=O)(=O)NS(=O)(=O)N1CCc3ccc(OC)cc3C1)CC2	6%
COc1ccc2c(c1OC)CN(S(=O)(=O)NS(=O)(=O)N1CCc3ccc(OC)c(OC)c3C1)CC2	5%

Organism: Cavia porcellus
Experiment: Percent inhibition of SRS-A induced contraction minus percent inhibition of 25 mM KCl induced contractions at a conc of 5(uM)
Assay type: functional
Summary of the method: as §1

Compound	Inhibition
O=S(=O)(NS(=O)(=O)N1CCc2cc(Cl)ccc21)N1CCc2cc(Cl)ccc21	13%
O=S(=O)(NC1CC1c1ccc(Cl)c(Cl)c1)NS(=O)(=O)NC1CC1c1ccc(Cl)c(Cl)c1 (centres undefined)	42%
CC1Cc2ccc(Cl)c(Cl)c2CN1S(=O)(=O)NS(=O)(=O)N1Cc2c(ccc(Cl)c2Cl)CC1C (centres undefined)	18%
O=S(=O)(NS(=O)(=O)N1CCc2c(Br)cccc2C1)N1CCc2c(Br)cccc2C1	29%
CCCCCCC1c2c(ccc(Cl)c2Cl)CCN1S(=O)(=O)NS(=O)(=O)N1CCc2ccc(Cl)c(Cl)c2C1CCCCCC (centres undefined)	-5%
CSc1ccc2c(c1Cl)CN(S(=O)(=O)NS(=O)(=O)N1CCc3ccc(SC)c(Cl)c3C1)CC2	25%
O=S(=O)(NS(=O)(=O)N1CCc2c(Cl)c(Cl)c(Cl)c(Cl)c2C1)N1CCc2c(Cl)c(Cl)c(Cl)c(Cl)c2C1	14%
COc1ccc(OC)c2c1CCN(S(=O)(=O)NS(=O)(=O)N1CCc3c(OC)ccc(OC)c3C1)C2	12%
O=S(=O)(NS(=O)(=O)N1CCc2ccc(Br)cc2C1)N1CCc2ccc(Br)cc2C1	26%
O=S(=O)(NS(=O)(=O)N1CCc2ccc(Cl)c(Cl)c2C1c1ccccc1)N1CCc2ccc(Cl)c(Cl)c2C1c1ccccc1 (centres undefined)	20%
O=S(=O)(NS(=O)(=O)N1CCc2ccc(Cl)c(Cl)c2C1C1CC1)N1CCc2ccc(Cl)c(Cl)c2C1C1CC1 (centres undefined)	47%
COc1ccc2c(c1Cl)CN(S(=O)(=O)NS(=O)(=O)N1CCc3ccc(OC)c(Cl)c3C1)CC2	20%
O=S(=O)(NS(=O)(=O)N1CCc2cc(Cl)c(Cl)cc2C1)N1CCc2cc(Cl)c(Cl)cc2C1	40%
O=S(=O)(NS(=O)(=O)N1CCc2cc(Cl)ccc2C1)N1CCc2cc(Cl)ccc2C1	1%
O=S(=O)(NS(=O)(=O)N1CCc2ccc(Cl)c(SC(F)(F)C(F)F)c2C1)N1CCc2ccc(Cl)c(SC(F)(F)C(F)F)c2C1	22%
O=S(=O)(NS(=O)(=O)N1CCc2c(cccc2-c2ccccc2)C1)N1CCc2c(cccc2-c2ccccc2)C1	13%
Cc1ccc2c(c1Cl)CN(S(=O)(=O)NS(=O)(=O)N1CCc3ccc(C)c(Cl)c3C1)CC2	34%
O=S(=O)(NS(=O)(=O)N1CCc2ccc(Cl)cc2C1)N1CCc2ccc(Cl)cc2C1	18%
CC1c2c(ccc(Cl)c2Cl)CCN1S(=O)(=O)NS(=O)(=O)N1CCc2ccc(Cl)c(Cl)c2C1C (centres undefined)	48%
O=S(=O)(NS(=O)(=O)N1CCc2ccc(Cl)c(Cl)c2C1)N1CCc2ccc(Cl)c(Cl)c2C1	42%
O=S(=O)(NS(=O)(=O)N1CCc2c(Br)ccc(Br)c2C1)N1CCc2c(Br)ccc(Br)c2C1	50%
O=S(=O)(NS(=O)(=O)N1CCc2ccc([S+]([O-])C(Cl)(Cl)Cl)cc2C1)N1CCc2ccc([S+]([O-])C(Cl)(Cl)Cl)cc2C1 (centres undefined)	28%
O=S(=O)(NS(=O)(=O)N1CCc2ccc(Cl)c(Cl)c2C1C1CCCC1)N1CCc2ccc(Cl)c(Cl)c2C1C1CCCC1 (centres undefined)	4%
O=S(=O)(NC1CC1c1ccccc1)NS(=O)(=O)NC1CC1c1ccccc1 (centres undefined)	17%
O=S(=O)(NS(=O)(=O)N1CCc2ccc(Cl)c(Cl)c2C1Cc1ccccc1)N1CCc2ccc(Cl)c(Cl)c2C1Cc1ccccc1 (centres undefined)	8%
O=S(=O)(NS(=O)(=O)N1CCc2ccc(C(F)(F)F)c(C(F)(F)F)c2C1)N1CCc2ccc(C(F)(F)F)c(C(F)(F)F)c2C1	27%

Organism: Cavia porcellus
Experiment: Percent inhibition of SRS-A induced contraction minus percent inhibition of 25 mM KCl induced contractions at a conc of 5(uM); Not statistically significant
Assay type: functional
Summary of the method: as §1

Compound	Inhibition
O=S(=O)(NS(=O)(=O)N1CCc2cccc(Cl)c2C1)N1CCc2cccc(Cl)c2C1	16%
CC(=O)c1ccc2c(c1)CN(S(=O)(=O)NS(=O)(=O)N1CCc3ccc(C(C)=O)cc3C1)CC2	4%
O=S(=O)(NS(=O)(=O)N1CCc2c(Cl)cccc2C1)N1CCc2c(Cl)cccc2C1	8%
O=S(=O)(NS(=O)(=O)N1CCc2c(Br)cc(Br)c(Br)c2C1)N1CCc2c(Br)cc(Br)c(Br)c2C1	7%
O=S(=O)(NS(=O)(=O)N1CCc2cc(Cl)c(Cl)c(Cl)c2C1)N1CCc2cc(Cl)c(Cl)c(Cl)c2C1	11%
